Assay results pooled from the literature.
Each line is one published result; the experiments were not run side by side.
HTR1F: 5-hydroxytryptamine receptor 1F (HTR1F, Homo sapiens, UniProt P30939)
DUOX2: DUOX2 (Homo sapiens, UniProt Q9NRD8)
MPO: Myeloperoxidase (MPO, Homo sapiens, UniProt P05164)

SMILES	target	assay	conditions	endpoint	value
Nc1ncnc2c1ncn2[C@@H]1O[C@H](COP(=O)(O)OP(=O)(O)OP(=O)(O)OP(=O)(O)OP(=O)(O)OC[C@H]2O[C@@H](n3cnc4c(N)ncnc43)[C@H](O)[C@@H]2O)[C@@H](O)[C@H]1O	adk (Escherichia coli, UniProt P69441)	binding, ITC		Kd	0.2 µM
O=c1oc(-c2cccnc2)nc2ccccc12	Plasma kallikrein (KLKB1, Homo sapiens, UniProt P03952)	enzyme activity, inhibitor, absorbance		IC50	> 50 µM
CCOc1ccccc1OCCN[C@H](C)Cc1ccc(OC)c(S(N)(=O)=O)c1	Anoctamin-1 (Ano1, Mus musculus, UniProt Q8BHY3)	ion current, inhibitor, patch clamp		IC50	7.22 µM
C[C@@H]1CN(C(=O)[C@@H]2CN(C(C)(C)C)C[C@H]2c2ccc(F)cc2F)C[C@H](C)[C@@]1(O)c1ccccc1	Melanocortin receptor 4 (MC4R, Homo sapiens, UniProt P32245)	ligand displacement, radioligand		Ki	0.199 µM
CN(C)CCOC1=Cc2ccccc2Sc2ccc(Cl)cc21	HTR1F	G protein activation, agonist, BRET		EC50	1.82 µM
CCCC(=O)NCCCN1CCc2c([nH]c3ccc(Cl)cc23)C1	Sodium-dependent noradrenaline transporter (SLC6A2, Homo sapiens, UniProt P23975)	transporter uptake, inhibitor		IC50	250 µM
Cc1coc2c1C(=O)C(=O)c1c-2ccc2c1CCCC2(C)CO (stereo not shown)	DUOX2	enzyme activity, inhibitor	cell membranes	IC50	8.9 µM
O=c1oc2cc(O)ccc2c2ccc(O)cc12	Glutaminase kidney isoform, mitochondrial (GLS, Homo sapiens, UniProt O94925)	binding, SPR		Kd	0.000266 µM
CN1CCN2c3ccccc3Cc3ccccc3C2C1 (stereo not shown)	HTR1F	G protein activation, agonist, BRET		EC50	0.0475 µM
COc1ccc(CNC(=O)c2cc3c(cc2[N+](=O)[O-])OCO3)cc1	MPO	enzyme activity, inhibitor		IC50	4.5 µM
C[C@H]1COC2=C1C(=O)C(=O)c1c2ccc2c1CCCC2(C)C	DUOX2	enzyme activity, inhibitor	cell membranes	IC50	2.1 µM
CC(C)CCC[C@@H](C)[C@H]1CC[C@H]2[C@@H]3CC[C@H]4C[C@H](N)CC[C@]4(C)[C@H]3CC[C@]12C	Phosphatidylinositol 3,4,5-trisphosphate 5-phosphatase 1 (INPP5D, Homo sapiens, UniProt Q92835)	enzyme activity, inhibitor, absorbance	pH 7.4	IC50	22.4 µM
CC(=O)c1cccc(NC(=O)c2cc3c(cc2[N+](=O)[O-])OCO3)c1	MPO	enzyme activity, inhibitor		IC50	10 µM
